# Assay results collected from several papers.
# Spike glycoprotein: Spike glycoprotein (Severe acute respiratory syndrome coronavirus 2, UniProt P0DTC2)
Structure (SMILES),target,test,conditions,quantity,result
O=c1cc(-c2ccccc2)oc2c(O)c(O)ccc12,Spike glycoprotein,"binding, BLI",,koff,0.0482 s⁻¹
CCCCCCCCCCCCCCCCCCCCCCCCCC(=O)N[C@@H](CO[C@H]1O[C@H](CO)[C@H](O)[C@H](O)[C@H]1O)[C@H](O)[C@H](O)CCCCCCCCCCCCCC,"Cd1d1 (Mus musculus, UniProt P11609)","binding, SPR",,kon,63000 M⁻¹ s⁻¹
C=C1C[C@@]23CC[C@H]4[C@@](C)(CCC[C@@]4(C)C(=O)O[C@@H]4O[C@H](CO)[C@@H](O)[C@H](O)[C@H]4O)[C@@H]2CC[C@]1(O[C@@H]1O[C@H](CO)[C@@H](O)[C@H](O)[C@H]1O)C3,Spike glycoprotein,"binding, BLI",,koff,0.122 s⁻¹
CC[C@H](C)[C@@H]1NC(=O)[C@H](Cc2ccc(O)cc2)NC(=O)[C@H](C(C)C)NC(=O)[C@H]([C@@H](C)CC)NC(=O)[C@H](CO)NC(=O)[C@H](Cc2ccc(O)cc2)NC(=O)CSC[C@@H](C(N)=O)NC(=O)CNC(=O)[C@H](CCCNC(=N)N)NC(=O)CNC(=O)[C@H](C(C)C)NC(=O)[C@H](Cc2ccccc2)NC(=O)[C@H](CCCNC(=N)N)NC(=O)[C@H](C(C)C)NC(=O)[C@H](CCC(=O)O)NC(=O)CNC(=O)[C@H](CCCCN)NC1=O,Spike glycoprotein,binding,,koff,0.0058 s⁻¹
Cc1nn(C)cc1-c1nc2c(N3CCN(Cc4ccc(Cl)cc4)CC3)c(Cl)cnc2[nH]1,"Tyrosine-protein kinase ABL1, non-phosphorylated (ABL1, Homo sapiens, UniProt P00519, H396P)","binding, competition with immobilised ligand",1 µM,remaining binding,100%
CC[C@H](C)[C@@H]1NC(=O)[C@H](C)NC(=O)[C@H](CCCCN)NC(=O)[C@H](Cc2c[nH]c3ccccc23)NC(=O)[C@H](CC(C)C)NC(=O)[C@H](CC(C)C)NC(=O)[C@H](C(C)C)NC(=O)[C@H](CC(=O)O)NC(=O)[C@H](Cc2ccccc2)NC(=O)[C@H](Cc2ccc(O)cc2)NC(=O)[C@@H](Cc2ccc(O)cc2)NC(=O)CSC[C@@H](C(N)=O)NC(=O)[C@H](CO)NC1=O,Spike glycoprotein,binding,,koff,0.065 s⁻¹
COc1ncccc1-c1cnn2ccc(N3CCN(C(=O)OC(C)C)CC3)nc12,"Serine/threonine-protein kinase RIO1 (RIOK1, Homo sapiens, UniProt Q9BRS2)","binding, competition with immobilised ligand",1 µM,remaining binding,3.9%
O=c1c(O)c(-c2ccc(O)cc2)oc2cc(O)cc(O)c12,Spike glycoprotein,"binding, BLI",,koff,0.053 s⁻¹
C#Cc1n[nH]c2c(-c3cn(C(C)c4ccccn4)c(=O)[nH]c3=O)cc(F)cc12 (stereo not shown),"Receptor tyrosine-protein kinase erbB-2 (ERBB2, Homo sapiens, UniProt P04626)","enzyme activity, inhibitor",1 µM,inhibition,-4.5%
Cn1cc(-c2cccc(N3CCc4c(sc5c4CC(C)(C)C5)C3=O)c2CO)cc(Nc2ccncn2)c1=O,"Serine/threonine-protein kinase WNK2 (WNK2, Homo sapiens, UniProt Q9Y3S1)","enzyme activity, inhibitor",1 µM,inhibition,2%
Nc1ncc(-c2nc(N3CCOCC3)nc(N3CCOCC3)n2)c(C(F)F)n1,"Tyrosine-protein kinase ABL1, non-phosphorylated (ABL1, Homo sapiens, UniProt P00519)","binding, competition with immobilised ligand",10 µM,remaining binding,70%
O=C1c2c(O)cccc2C([C@@H]2O[C@H](CO)[C@@H](O)[C@H](O)[C@H]2O)c2cc(CO)cc(O)c21 (stereo partly shown),Spike glycoprotein,"binding, BLI",,koff,0.0217 s⁻¹
Cn1cc(-c2cc(F)cc(N3CCn4c(cc5c4CCCC5)C3=O)c2CO)cc(Nc2ccc(N3CCN(C4COC4)CC3)cn2)c1=O,"Tyrosine-protein kinase ABL1 (ABL1, Homo sapiens, UniProt P00519, E255K)","enzyme activity, inhibitor",0.1 µM,inhibition,1%
